Screens (PubChem BioAssay)
Most compounds without a hit are left out; they make up all but 2.2% or so of the library.
E-selectin induc = E-selectin induction in HUVECs, primary screen, imaging, HUVEC, immunofluorescence imaging, single point; 0.37% of 260,000 active; P16581; AID 686992, 2013; activation, % at 7.58 µM; normalized: neutral wells 0, TNF-alpha wells 100;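 active = mean E-selectin-positive cell signal at least 10% of the positive control, reached in at least 60% of replicates, without over 20% cell loss; inconclusive = no rule given, readout overlaps actives, possibly toxicity-flagged; inactive = the rest, including those meeting only one limit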
Target sequence (P16581 whole entry, looked up): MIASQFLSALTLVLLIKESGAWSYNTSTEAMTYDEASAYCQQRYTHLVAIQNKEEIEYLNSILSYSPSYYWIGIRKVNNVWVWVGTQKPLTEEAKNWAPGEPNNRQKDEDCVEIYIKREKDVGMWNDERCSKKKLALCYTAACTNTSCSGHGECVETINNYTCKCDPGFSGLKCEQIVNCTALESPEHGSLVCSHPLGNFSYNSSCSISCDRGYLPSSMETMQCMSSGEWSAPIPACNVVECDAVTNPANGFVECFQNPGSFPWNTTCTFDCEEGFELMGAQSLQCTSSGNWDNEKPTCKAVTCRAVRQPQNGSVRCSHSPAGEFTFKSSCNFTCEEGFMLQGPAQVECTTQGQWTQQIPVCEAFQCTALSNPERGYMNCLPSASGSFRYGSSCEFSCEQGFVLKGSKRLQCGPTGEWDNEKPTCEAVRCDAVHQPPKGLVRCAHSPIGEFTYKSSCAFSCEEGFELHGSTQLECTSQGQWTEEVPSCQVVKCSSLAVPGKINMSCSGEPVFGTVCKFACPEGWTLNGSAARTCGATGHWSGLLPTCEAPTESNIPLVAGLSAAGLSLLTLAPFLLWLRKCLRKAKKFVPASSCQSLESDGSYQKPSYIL
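Assay system: HUVEC, human umbilical vein endothelial cells / Amount: 3,000 HUVEC/well / Controls: TNF-alpha positive control, DMSO neutral control / Compound dosing: single concentration / Medium: EGM-2 over gelatin coat / Evaluation: percent E-selectin-positive cells / Signal: immunofluorescence imaging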
C2C12 statin = suppressors of statin myotoxicity in C2C12 myotubes, primary screen, cell-based, single point, plate reader; C2C12 myotubes + simvastatin, ATP luminescence, 48 h; scaled: DMSO 0, geranylgeraniol control 100; rescue of ATP level, % at 7.49 µM; 0.78% of 330,000 active; AID 602340, 2012;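 active = mean ATP rescue above about 67%, or every replicate alone reaching that limit, limit read from the data, passing the limit was not always enough; inconclusive = no clear call, values can overlap the other calls; inactive = mean under the limit and some replicate under it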;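 also: myotubes were challenged with 10 µM simvastatin during compound exposure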
DENV2 CPE rescue = inhibitors of DENV2 cytopathic effect, primary screen, cell-based, plate reader, single concentration. CPE inhibition, % at 9.99 µM. DENV2-infected cells, cytopathic effect rescue. 1.7% of 350,000 active; in the data active = CPE inhibition above about 20%, passing the limit was not always enough; inconclusive = no clear call, values can overlap the other calls; tested in BHK-21 cells;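 also: 0% = median of neutral control wells and 100% = median of positive control wells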
Active calls of the source: *; ? = inconclusive; . = no result given.

SMILES | E-selectin induc | C2C12 statin | DENV2 CPE rescue
CCC(=O)N1C[C@@H](C)[C@@H](OC)CN(C)C(=O)c2cc(NC(=O)NC3CCCC3)ccc2OC[C@H]1C | 0.6 | . | -4.3
O=C(Cc1ccccn1)NCC[C@H]1CC[C@H](NC(=O)CN2CCOCC2)[C@H](CO)O1 | 0.5 | -3.0 | 11.6
CCc1c(C)nc(N2CCN(c3ccccc3)CC2)[nH]c1=O | -0.6 | 24.2 | 0.5
CCCc1c(-c2cccc(Cl)c2)ncn1Cc1cccc(-c2ccccc2)c1 | -8.5 | . | -0.5
COc1ccc(NC(=O)N(C)C[C@H]2Oc3ccc(NS(=O)(=O)c4c(C)noc4C)cc3C(=O)N([C@H](C)CO)C[C@H]2C)cc1 | -3.3 | -23.2 | 10.5
O=C(NCC1CC1)[C@@H]1[C@@H](CO)[C@@H]2Cn3c(ccc(-c4cccc(F)c4)c3=O)[C@@H]2N1CC1CCCC1 | -0.6 | 27.9 | -6.7
CO[C@@H]1CN(C)C(=O)c2cc(NC(C)=O)ccc2OC[C@@H](C)N(C(=O)c2cnccn2)C[C@@H]1C | -0.1 | -0.5 | -0.8
Cn1nc(C(F)(F)F)c(-c2ccc(Br)cc2)c1NC(=O)c1nccnc1C(=O)O | 0.0 | . | -4.7
COc1cccc(OCCCN2CCC(C(O)(c3ccccc3)c3ccccc3)CC2)c1 | 0.1 | . | -5.3
CCOC(=O)C1=C(C)NC(=O)NC1c1ccc(N(C)C)cc1 (centres undefined) | -0.2 | -0.9 | 69.8*
CO[C@@H]1CC[C@H]2CCN(C)C(=O)[C@H](C)[C@H](OC)CN(C)C(=O)c3cc(C#N)ccc3OC[C@H]1O2 | 0.0 | 8.5 | 8.0
C#CCOC(=O)c1ccccc1C(=O)N(CC)CC | . | 103.8* | -3.8
COc1c2c(nc3occc13)C(CC=C(C)C)(OC)C(OC(C)=O)CC2 (centres undefined) | . | 8.3 | .
C[C@@H]1CCCCO[C@@H](CN(C)C)[C@H](C)CN([C@@H](C)CO)C(=O)c2cc(NC(=O)Nc3ccc(F)cc3)ccc2O1 | 0.0 | 33.2 | .
C[C@@H]1CN([C@@H](C)CO)C(=O)c2cc(NC(=O)c3ccccc3)ccc2O[C@@H](C)CCCCO[C@@H]1CN(C)C(=O)CCCN(C)C | 1.4 | 24.9 | -4.7
CN(C)S(=O)(=O)c1ccc(S(=O)(=O)N(CC(=O)Nc2ccccc2)CC2CCCO2)cc1 (centres undefined) | . | 85.3* | .
COc1ccc(CN(C)C[C@@H]2OCc3cn(nn3)CCCC(=O)N([C@H](C)CO)C[C@H]2C)cc1 | 0.0 | 16.4 | -6.2
CC(C)OC(=O)N(C)C[C@H]1OCc2cnnn2CCCC(=O)N([C@@H](C)CO)C[C@H]1C | 0.1 | 4.5 | ?
CCOC(=O)C1=C(C)C(c2ccc(OC)cc2OC)NC(=O)N1 (centres undefined) | . | -2.0 | .
CC(C)(C)CC(=O)Nc1ccc(-c2cn3cccnc3n2)cc1 | 34.4* | -1.3 | -2.8
O=C(C[C@@H]1C[C@@H]2c3cc(NC(=O)NC4CCCC4)ccc3O[C@@H]2[C@H](CO)O1)NC1CCCC1 | -0.3 | 1.8 | 10.9
C[C@H]1CN([C@@H](C)CO)C(=O)c2cc(NC(=O)CCC(F)(F)F)ccc2O[C@H]1CN(C)C(=O)Nc1ccc2c(c1)OCO2 | -4.3 | -1.6 | 6.6
COc1ccc(CN(C)C[C@@H]2Oc3ccc(NC(=O)Nc4c(C)noc4C)cc3CC(=O)N([C@H](C)CO)C[C@@H]2C)cc1 | -19.2 | . | 40.8*
O=C(Cc1ccccn1)N1CC(=O)N2[C@H](CO)[C@H](c3ccc(C#CC4CC4)cc3)[C@@H]2C1 | -0.6 | . | 40.0*
C[C@@H]1CN([C@@H](C)CO)C(=O)c2cc(NC(=O)Nc3ccc(F)cc3)ccc2O[C@@H]1CN(C)C(=O)Nc1ccc(C(F)(F)F)cc1 | -0.5 | . | .
SMILES | E-selectin induc | C2C12 statin | DENV2 CPE rescue
C/C=C/c1ccc2c(c1)O[C@H](CN(C)C(=O)NC1CCCC1)[C@@H](C)CN([C@@H](C)CO)S2(=O)=O | 0.2 | -9.2 | -8.7
Cc1ccc(CC(=O)Nc2cccc(C(=O)Nc3c(C)n(C)n(-c4ccccc4)c3=O)c2)cc1C | . | 0.6 | 30.5*
COc1ccc(S(=O)(=O)N2CCOC2CNC(=O)C(=O)NCc2ccccn2)cc1 (centres undefined) | -0.7 | . | -6.5
O=C(NCc1nc2ccccc2[nH]1)C1=C[C@@H](c2coc3ccccc3c2=O)C[C@@H](OCCCCO)O1 | . | . | 82.4*
Cc1ccc(NC(=S)N2CCN(S(=O)(=O)c3ccc(C)cc3)CC2)cc1 | -0.2 | 1.9 | 26.6*
C[C@H](CO)N1C[C@H](C)[C@H](CN(C)Cc2ccc3c(c2)OCO3)OCCCC[C@H](C)Oc2ccc(NC(=O)NC3CCCCC3)cc2C1=O | 0.1 | . | 26.5*
Cc1ccc(S(=O)(=O)NCC[C@H]2CC[C@H](NC(=O)c3cccc(F)c3)[C@@H](CO)O2)cc1 | -1.4 | 1.5 | 5.0
